This note sets out measurements from ChEMBL document CHEMBL2034818, “Synthesis and evaluation of boronic acids as inhibitors of Penicillin Binding Proteins of classes A, B and C” (Bioorg Med Chem, 2012).

Assay [1] deals with T1, Penicillin-binding protein 2X (Streptococcus pneumoniae R6) (UniProt P59676).
T1 sequence (whole entry): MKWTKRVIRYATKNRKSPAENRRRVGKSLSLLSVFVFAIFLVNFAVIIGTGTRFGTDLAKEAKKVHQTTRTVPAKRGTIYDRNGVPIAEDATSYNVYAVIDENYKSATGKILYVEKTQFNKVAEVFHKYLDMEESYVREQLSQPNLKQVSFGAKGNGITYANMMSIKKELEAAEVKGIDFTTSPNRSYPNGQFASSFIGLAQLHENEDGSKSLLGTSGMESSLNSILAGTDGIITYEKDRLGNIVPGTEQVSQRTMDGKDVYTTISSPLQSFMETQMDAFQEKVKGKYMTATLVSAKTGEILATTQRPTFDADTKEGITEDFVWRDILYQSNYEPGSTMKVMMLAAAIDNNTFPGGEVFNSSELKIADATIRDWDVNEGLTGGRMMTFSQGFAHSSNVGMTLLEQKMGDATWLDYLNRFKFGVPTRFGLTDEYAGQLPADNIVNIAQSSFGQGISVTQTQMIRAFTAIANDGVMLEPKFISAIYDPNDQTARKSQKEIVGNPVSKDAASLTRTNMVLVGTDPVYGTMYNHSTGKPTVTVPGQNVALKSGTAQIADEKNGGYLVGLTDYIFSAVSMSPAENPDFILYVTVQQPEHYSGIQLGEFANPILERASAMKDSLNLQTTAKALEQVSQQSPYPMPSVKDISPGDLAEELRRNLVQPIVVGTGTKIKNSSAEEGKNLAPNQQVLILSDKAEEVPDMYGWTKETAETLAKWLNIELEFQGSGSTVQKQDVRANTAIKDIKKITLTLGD
The assay is described as follows: Inhibition of penicillin-sensitive Streptococcus pneumoniae R6 PBP2x using S2d as substrate assessed as residual activity at 1 mM incubated for 60 mins prior to substrate addition by DTNB-based spectrophotometry. In a few lines: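 S. pneumoniae PBP2x-R6, 0.09 µM, pre-incubated with inhibitor in 10 mM sodium phosphate pH 7.0 with 0.01 mg/mL BSA, 60 min, 25 °C; 1% DMF final. S2d (1 mM) plus DTNB (1 mM) then added; residual activity taken from initial hydrolysis rate at 412 nm, corrected for spontaneous hydrolysis; triplicates, six no-inhibitor controls per plate.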

For assay [2], the system named is Enterococcus faecium. In words: Inhibition of penicillin-resistant Enterococcus faecium PBP5fm assessed as residual activity at 1 mM incubated for 4 hrs prior to prior to fluoresceyl-ampicillin labelling measured after 20 mins by SDS-PAGE analysis.
Assay [3] addresses D-alanyl-D-alanine carboxypeptidase (Actinomadura sp. R39) (UniProt P39045). In words: Inhibition of Actinomadura sp. R39 PBP using S2d as substrate assessed as residual activity at 1 mM incubated for 60 mins prior to substrate addition by DTNB-based spectrophotometry. The essentials:
(§1)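 R39 (Actinomadura, prepared per Granier), 3.5 nM, pre-incubated with inhibitor 60 min at 25 °C in 10 mM sodium phosphate pH 7.2, 100 mM NaCl, 100 mM D-alanine, 0.01 mg/mL BSA; inhibitors from DMF stock, 1% DMF final. Residual activity from initial rate of S2d (1 mM) hydrolysis with DTNB (1 mM), read at 412 nm, corrected for spontaneous hydrolysis; triplicates, uninhibited control six replicates per plate.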

Assay [4] has as its target T2, Penicillin-binding protein 2x (Streptococcus pneumoniae serotype 4 (strain ATCC BAA-334 / TIGR4)) (UniProt P14677).
T2 sequence (whole entry): T1 sequence (whole entry) with M385T
The assay is described as follows: Inhibition of penicillin-resistant Streptococcus pneumoniae 5204 PBP2x using S2d as substrate assessed as residual activity at 1 mM incubated for 4 hrs prior to substrate addition by DNTB-based spectrophotometry in the presence of triton X 100.

Assay [5] relates to Streptococcus pneumoniae. In words: Inhibition of Streptococcus pneumoniae PBP1b assessed as residual activity at 1mM incubated for 60 mins prior to fluoresceyl-ampicillin labelling measured after 20 mins by SDS-PAGE analysis in the presence of triton X 100. In a few lines: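 Assay A: purified S. pneumoniae PBP1b (0.7 µM) pre-incubated with inhibitor in 10 mM sodium phosphate pH 7.0, 60 min, 25 °C, 0.01% Triton X-100. Remaining active enzyme labelled with fluoresceyl-ampicillin (10 µM), 20 min; reaction stopped, run on SDS-PAGE, fluorescence of the band quantified as residual activity.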

Assay [6] relates to Staphylococcus aureus. The assay is described as follows: Inhibition of penicillin-resistant Staphylococcus aureus PBP2a assessed as residual activity at 1 mM incubated for 4 hrs prior to prior to fluoresceyl-ampicillin labelling measured after 20 mins by SDS-PAGE analysis.
Assay [7] has as its system Streptococcus pneumoniae. The assay is described as follows: Inhibition of Streptococcus pneumoniae PBP1b using PATP thioester as substrate assessed as residual activity at 100 uM incubated for 60 mins prior to substrate addition by DNTB-based spectrophotometry in the presence of triton X 100. In a few lines: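 Assay B: S. pneumoniae PBP1b (0.2 µM) pre-incubated with inhibitor 60 min at 25 °C in 10 mM sodium phosphate pH 7.0, 100 mM D-alanine, 0.01 mg/mL BSA, 0.01% Triton X-100. Residual activity from initial rates of PATP thioester (5 mM) hydrolysis with DTNB (1.0 mM); IC50 by non-linear regression of residual activity across concentrations.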

In assay [8] the target is T3, Penicillin-binding protein 2X (Streptococcus pneumoniae R6, UniProt P59676).
T3 sequence (P59676 whole entry): T1 sequence (whole entry)
In words: Inhibition of penicillin-sensitive Streptococcus pneumoniae R6 PBP2x using S2d as substrate incubated for 60 mins prior to substrate addition by DTNB-based spectrophotometry. The essentials:
(§2)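 PBP purified per earlier method. Pre-incubation: enzyme with inhibitor (DMF stock, 1% DMF final) at 25 °C for 60 min. Buffer for R39 (3.5 nM): 10 mM sodium phosphate pH 7.2, 100 mM NaCl, 100 mM D-alanine, 0.01 mg/mL BSA. Buffer for PBP2xR6: 10 mM sodium phosphate pH 7.0, 0.01 mg/mL BSA. S2d (1 mM) and DTNB (1 mM) then added. Initial hydrolysis rate read at 412 nm. Triplicates. IC50 by non-linear regression of residual activity over a concentration range, with 0.01% Triton X-100.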

The target of assay [9] is T2, Penicillin-binding protein 2x (Streptococcus pneumoniae serotype 4 (strain ATCC BAA-334 / TIGR4)). In words: Inhibition of penicillin-resistant Streptococcus pneumoniae 5204 PBP2x using S2d as substrate assessed as residual activity at 1 mM incubated for 4 hrs prior to substrate addition by DNTB-based spectrophotometry.
Assay [10] has as its target T4, D-alanyl-D-alanine carboxypeptidase (Actinomadura sp. R39, UniProt P39045). In words: Binding affinity to Actinomadura sp. R39 PBP.
For assay [11], the target named is D-alanyl-D-alanine carboxypeptidase (Actinomadura sp. R39) (UniProt P39045). The assay is described as follows: Inhibition of Actinomadura sp. R39 PBP using S2d as substrate assessed as residual activity at 1 mM incubated for 60 mins prior to substrate addition by DTNB-based spectrophotometry in presence of triton X 100. In a few lines: as §1
Assay [12] concerns the target T1, Penicillin-binding protein 2X (Streptococcus pneumoniae R6). In words: Inhibition of penicillin-sensitive Streptococcus pneumoniae R6 PBP2x using S2d as substrate assessed as residual activity at 1 mM incubated for 60 mins prior to substrate addition by DTNB-based spectrophotometry in presence of triton X 100. In a few lines:
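PBP2xR6 (0.09 µM) pre-incubated with inhibitor for 60 min at 25 °C in 10 mM sodium phosphate pH 7.0, 0.01 mg/mL BSA, with 0.01% Triton X-100. 1% DMF final. S2d (1 mM) and DTNB (1 mM) then added. Initial hydrolysis rate read at 412 nm. Triplicates. Uninhibited activity from six replicates per plate.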

Assay [13] addresses T4, D-alanyl-D-alanine carboxypeptidase. The assay is described as follows: Inhibition of Actinomadura sp. R39 PBP using S2d as substrate incubated for 60 mins prior to substrate addition by DTNB-based spectrophotometry. The essentials: as §2

SMILES strings stand for the structures. Positions count from the first letter of the chain named.

Chain of D-alanyl-D-alanine carboxypeptidase (Actinomadura sp. R39) (P39045 whole entry): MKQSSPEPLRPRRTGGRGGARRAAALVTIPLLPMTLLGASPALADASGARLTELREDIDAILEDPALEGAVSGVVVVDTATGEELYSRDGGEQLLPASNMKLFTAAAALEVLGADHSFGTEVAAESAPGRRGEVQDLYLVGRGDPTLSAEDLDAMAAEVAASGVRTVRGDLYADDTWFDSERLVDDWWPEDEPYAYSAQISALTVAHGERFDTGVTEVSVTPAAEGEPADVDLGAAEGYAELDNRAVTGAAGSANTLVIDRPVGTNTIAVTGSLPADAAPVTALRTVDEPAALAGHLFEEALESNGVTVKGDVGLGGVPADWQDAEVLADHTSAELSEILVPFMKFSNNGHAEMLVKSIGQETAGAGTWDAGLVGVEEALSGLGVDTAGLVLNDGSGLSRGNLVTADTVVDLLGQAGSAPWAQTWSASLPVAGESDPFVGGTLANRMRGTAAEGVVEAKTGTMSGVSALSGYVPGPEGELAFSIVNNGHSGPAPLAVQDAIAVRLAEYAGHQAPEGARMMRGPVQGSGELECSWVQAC
T4 sequence (P39045 whole entry): as above

In the case of `COc1ccc(C(=O)NCB(O)O)cc1OC`, the Activity in assay [1] was found to be 82%; in assay [2], 78%; in assay [3], 81%; in assay [4] it was 98%; in [5], 90%; in assay [6] it was 75%.
Turning to `O=C(Cc1ccccc1[N+](=O)[O-])NCB(O)O`, the Activity in [1] amounted to 31%; in assay [2] it was 84%; in assay [7], 52%; in [3] it was 52%; in assay [6], 85%; in assay [9] it was 86%. The concentration for half-maximal inhibition (IC50) in assay [8] is 339 µM.
On to `O=C(Cc1ccccc1Cl)NCB(O)O`, for which the Activity in [1] came out at 26%; in assay [2] it was 88%; in [7], 96%; in assay [3], 57%; in assay [5], 24%; in [6], 77%. In addition, in assay [9], the Activity was determined as 90%. The concentration for half-maximal inhibition (IC50) in assay [8] is 649 µM.
Take `COc1cccc(OC)c1C(=O)NCC(=O)O`: the Activity in assay [3] turned out to be 87%.
On to `O=C(CCC1CCCC1)NCB(O)O`, for which the Activity was 79% in assay [1]; 85% in assay [2]; 71% in assay [3]; 98% in assay [4]; 59% in assay [5]; 100% in [6].
In the case of `O=C(NCB(O)O)c1ccccc1Cl`, the Activity is 97% in [2]; 20% in assay [7]; 70% in assay [4]; 15% in assay [11]; 81% in assay [6]; 31% in assay [12]. Also, the Ki in [10] was found to be 42 µM. Moreover, the IC50 in assay [8] is 262 µM; in assay [13] it was 85 µM.
As for `COc1ccc(C(=O)NCB(O)O)cc1`, the Activity is 81% in [1]; 81% in assay [2]; 82% in assay [7]; 50% in [3]; 38% in [5]; 92% in assay [6]. Further, the Activity in assay [9] amounted to 94%.
Consider `COc1ccc(C(=O)NCB(O)O)c(OC)c1`, for which the Activity was 86% in assay [2]; 76% in [7]; 97% in assay [4]; 69% in [11]; 18% in assay [5]; 91% in [6]. In addition, the Activity in assay [12] stood at 69%.
Take `NCB(O)O`: the Activity in assay [3] was found to be 99%.
Consider `O=C(Cc1ccc(Cl)cc1)NCB(O)O`, for which the Activity in assay [1] was found to be 32%; in assay [2], 88%; in assay [7], 69%; in assay [3], 71%; in assay [4] it was 82%; in [5] it was 20%. Further, in [6], the Activity was found to be 89%. In addition, in [8], the IC50 was 376 µM.
For `O=C(NCB(O)O)c1ccccc1F`, the Activity in assay [1] is 56%; in assay [2], 83%; in assay [7] it was 14%; in assay [3], 30%; in [4] it was 106%; in assay [6], 88%. In addition, in assay [13], inhibition was half-maximal at 505 µM (IC50).
Consider `O=C(NCB(O)O)c1ccccc1`, for which the Activity in assay [1] worked out at 78%; in assay [2], 79%; in assay [11], 80%; in assay [5] it was 56%; in [6] it was 81%; in assay [9], 81%.
Consider `O=C(NCB(O)O)c1ccc(Cl)cc1`, for which the Activity in assay [1] turned out to be 89%; in assay [2], 93%; in assay [7], 70%; in assay [3], 73%; in [5] it was 29%; in assay [6] it was 100%. For the same compound, the Activity in [9] came out at 101%.
Turning to `O=C(NCB(O)O)c1ccccc1C(F)(F)F`, the Activity in [1] is 44%; in [3], 5%; in [5], 69%; in assay [9], 109%. Besides, the IC50 in assay [8] came to 481 µM; in assay [13], 15 µM.
In the case of `O=C(NCB(O)O)c1cccs1`, the Activity in [11] turned out to be 73%; in assay [12], 66%.

The IC50 is the midpoint of a concentration-inhibition curve. As a reminder, the Ki is a measure of affinity in units of concentration, obtained from inhibition or displacement. A low value points to a stronger hold on the target.
